Assay results reported in publication PMC4132832 (Biochemical pharmacology, 2013).
Structures can show the parent of a compound that is named as a salt.

Molecular target: Kir6.1/SUR2B channel (Rattus norvegicus, UniProt Q63664)
Experiment: whole-cell voltage clamp, HEK293
Type: cell-based
In short: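 Rat Kir6.1 and SUR2B co-expressed in HEK293 with GFP marker, whole-cell patched at room temperature, holding 0 mV, 600-ms steps to -80 mV, symmetric 145 mM K+. Bath: K-gluconate/KCl, EGTA, glucose, HEPES pH 7.4. Pipette adds 1 mM K2ATP, 0.5 mM NaADP and 1 mM MgCl2. Plateau current normalized to the pinacidil/glibenclamide window. IC50 from Hill fit.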

Kir6.1/SUR2B channel, sequence (Q63664 whole entry): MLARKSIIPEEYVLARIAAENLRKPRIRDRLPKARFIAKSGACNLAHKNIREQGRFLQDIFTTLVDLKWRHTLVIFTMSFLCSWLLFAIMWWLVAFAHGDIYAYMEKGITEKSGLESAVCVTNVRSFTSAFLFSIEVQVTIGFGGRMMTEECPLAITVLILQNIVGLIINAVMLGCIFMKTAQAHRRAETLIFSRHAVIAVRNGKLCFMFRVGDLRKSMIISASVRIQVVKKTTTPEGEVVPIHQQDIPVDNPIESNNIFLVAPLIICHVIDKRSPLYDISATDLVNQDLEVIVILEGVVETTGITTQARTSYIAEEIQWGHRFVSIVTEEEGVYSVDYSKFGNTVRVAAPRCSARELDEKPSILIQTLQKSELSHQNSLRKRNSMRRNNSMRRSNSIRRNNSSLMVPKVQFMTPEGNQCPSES
Kir6.1/SUR2B channel, sequence (P70170 whole entry partner): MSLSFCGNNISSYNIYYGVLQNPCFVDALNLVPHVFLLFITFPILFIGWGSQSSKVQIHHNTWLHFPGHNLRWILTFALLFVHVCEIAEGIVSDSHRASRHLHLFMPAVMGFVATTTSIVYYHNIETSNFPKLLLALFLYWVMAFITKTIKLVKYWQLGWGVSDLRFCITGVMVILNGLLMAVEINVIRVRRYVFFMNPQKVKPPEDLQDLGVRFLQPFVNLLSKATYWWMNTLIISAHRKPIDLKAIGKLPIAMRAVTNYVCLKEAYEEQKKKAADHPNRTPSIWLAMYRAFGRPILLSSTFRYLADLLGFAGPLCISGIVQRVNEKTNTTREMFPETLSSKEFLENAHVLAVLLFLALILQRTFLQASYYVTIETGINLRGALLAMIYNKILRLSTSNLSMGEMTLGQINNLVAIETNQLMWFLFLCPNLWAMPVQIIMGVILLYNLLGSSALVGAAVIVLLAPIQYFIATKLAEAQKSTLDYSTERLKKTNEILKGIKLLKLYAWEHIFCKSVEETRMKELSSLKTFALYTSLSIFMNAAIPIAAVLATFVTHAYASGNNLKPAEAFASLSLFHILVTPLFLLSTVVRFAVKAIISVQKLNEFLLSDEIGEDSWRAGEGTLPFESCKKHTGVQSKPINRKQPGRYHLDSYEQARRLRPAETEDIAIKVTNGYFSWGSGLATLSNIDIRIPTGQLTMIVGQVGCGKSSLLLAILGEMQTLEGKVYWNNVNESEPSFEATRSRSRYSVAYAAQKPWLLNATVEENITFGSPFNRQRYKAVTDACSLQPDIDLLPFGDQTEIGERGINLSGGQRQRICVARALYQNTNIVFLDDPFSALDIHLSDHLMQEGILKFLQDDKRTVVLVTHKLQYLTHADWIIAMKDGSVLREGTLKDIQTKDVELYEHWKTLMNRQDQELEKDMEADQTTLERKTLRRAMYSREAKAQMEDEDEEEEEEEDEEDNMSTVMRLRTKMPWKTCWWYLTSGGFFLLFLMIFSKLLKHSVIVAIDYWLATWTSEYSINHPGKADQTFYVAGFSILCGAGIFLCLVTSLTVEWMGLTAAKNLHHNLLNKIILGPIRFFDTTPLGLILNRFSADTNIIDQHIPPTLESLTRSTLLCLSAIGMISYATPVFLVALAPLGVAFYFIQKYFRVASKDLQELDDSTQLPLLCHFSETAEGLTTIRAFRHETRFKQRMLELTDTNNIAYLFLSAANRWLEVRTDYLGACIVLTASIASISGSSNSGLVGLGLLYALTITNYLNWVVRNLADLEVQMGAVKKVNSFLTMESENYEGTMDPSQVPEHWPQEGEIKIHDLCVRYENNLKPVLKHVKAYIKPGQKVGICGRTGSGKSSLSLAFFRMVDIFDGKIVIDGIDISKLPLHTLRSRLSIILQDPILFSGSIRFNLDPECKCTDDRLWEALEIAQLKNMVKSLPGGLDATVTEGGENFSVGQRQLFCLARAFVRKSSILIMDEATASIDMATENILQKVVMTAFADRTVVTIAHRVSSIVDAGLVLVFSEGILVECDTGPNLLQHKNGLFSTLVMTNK

IC50	Structure (SMILES)
8 µM	CCOc1ccc(C=C2SC(=O)N(CCN)C2=O)cc1 [A6355, 3-(2-aminoethyl)-5-[(4-ethoxyphenyl)methylidene]-1,3-thiazolidine-2,4-dione hydrochloride]
60 µM	O=C1NC(=O)/C(=C/c2ccc3nccnc3c2)S1 [AS605240, (5Z)-5-(quinoxalin-6-ylmethylidene)-1,3-thiazolidine-2,4-dione]
4 µM	O=C1NC(=O)/C(=C/c2ccc(-c3ccc(F)cc3O)o2)S1 [AS-252424, (5Z)-5-[[5-(4-fluoro-2-hydroxyphenyl)furan-2-yl]methylidene]-1,3-thiazolidine-2,4-dione]
> 100 µM	O=C1NC(=O)C(Cc2ccc(O)cc2)S1 (stereo not drawn) [CDS005865, 5-(4-hydroxybenzyl)-2,4-thiazolidinedione]
120 µM	Cc1cc(SCc2sc(-c3ccc(C(F)(F)F)cc3)nc2C)ccc1OCC(=O)O [GW501516, 2-[2-methyl-4-[[4-methyl-2-[4-(trifluoromethyl)phenyl]-1,3-thiazol-5-yl]methylsulfanyl]phenoxy]acetic acid]

The remaining lines, values behind:

Structure (SMILES)	IC50
CCc1ccc(C(=O)COc2ccc(CC3SC(=O)NC3=O)cc2)nc1 (stereo not drawn) [Cay10415, 5-[[4-[2-(5-ethylpyridin-2-yl)-2-oxoethoxy]phenyl]methyl]-1,3-thiazolidine-2,4-dione]	15 µM
CC1(COc2ccc(CC3SC(=O)NC3=O)cc2)CCCCC1 (stereo not drawn) [Ciglitazone, 5-[[4-[(1-methylcyclohexyl)methoxy]phenyl]methyl]-1,3-thiazolidine-2,4-dione]	120 µM
Cc1oc(-c2ccccc2)nc1CCC(=O)c1ccc(CC2SC(=O)NC2=O)cc1 (stereo not drawn) [Darglitazone, 5-[[4-[3-(5-methyl-2-phenyl-1,3-oxazol-4-yl)propanoyl]phenyl]methyl]-1,3-thiazolidine-2,4-dione]	25 µM
O=C1NC(=O)C(Cc2ccc3c(c2)CC[C@H](Cc2ccccc2)O3)S1 (stereo partly drawn) [Englitazone, 5-[(2-benzyl-3,4-dihydro-2H-chromen-6-yl)methyl]-1,3-thiazolidine-2,4-dione]	7 µM
CC(C)OC(=O)C(C)(C)Oc1ccc(C(=O)c2ccc(Cl)cc2)cc1 [Fenofibrate, propan-2-yl 2-[4-(4-chlorobenzoyl)phenoxy]-2-methylpropanoate]	80 µM
Cc1cc(SCc2sc(-c3ccc(C(F)(F)F)c(F)c3)nc2C)ccc1OCC(=O)O [GW0742, 2-[4-[[2-[3-fluoro-4-(trifluoromethyl)phenyl]-4-methyl-1,3-thiazol-5-yl]methylsulfanyl]-2-methylphenoxy]acetic acid]	80 µM
Cc1ccc(C)c(OCCCC(C)(C)C(=O)O)c1 [Gemfibrozil, 5-(2,5-dimethylphenoxy)-2,2-dimethylpentanoic acid]	290 µM
CCc1ccc(CCOc2ccc(CC3SC(=O)NC3=O)cc2)nc1 (stereo not drawn) [Pioglitazone, 5-[[4-[2-(5-ethylpyridin-2-yl)ethoxy]phenyl]methyl]-1,3-thiazolidine-2,4-dione]	95 µM
CN(CCOc1ccc(CC2SC(=O)NC2=O)cc1)c1ccccn1 (stereo not drawn) [Rosiglitazone, 5-[[4-[2-[methyl(pyridin-2-yl)amino]ethoxy]phenyl]methyl]-1,3-thiazolidine-2,4-dione]	12 µM
Cc1c(C)c2c(c(C)c1O)CCC(C)(COc1ccc(CC3SC(=O)NC3=O)cc1)O2 (stereo not drawn) [Troglitazone, 5-[[4-[(6-hydroxy-2,5,7,8-tetramethyl-3,4-dihydrochromen-2-yl)methoxy]phenyl]methyl]-1,3-thiazolidine-2,4-dione]	100 µM
